Measured values reported in ChEMBL document CHEMBL1139690, “Comparison between two classes of selective EP(3) antagonists and their biological activities” (Bioorg Med Chem Lett, 2006).

Tests used:
[1] = biological target: T1, Prostaglandin E2 receptor EP1 subtype (Homo sapiens, UniProt P34995); test: Binding affinity to EP1 receptor
T1 sequence (P34995 whole entry): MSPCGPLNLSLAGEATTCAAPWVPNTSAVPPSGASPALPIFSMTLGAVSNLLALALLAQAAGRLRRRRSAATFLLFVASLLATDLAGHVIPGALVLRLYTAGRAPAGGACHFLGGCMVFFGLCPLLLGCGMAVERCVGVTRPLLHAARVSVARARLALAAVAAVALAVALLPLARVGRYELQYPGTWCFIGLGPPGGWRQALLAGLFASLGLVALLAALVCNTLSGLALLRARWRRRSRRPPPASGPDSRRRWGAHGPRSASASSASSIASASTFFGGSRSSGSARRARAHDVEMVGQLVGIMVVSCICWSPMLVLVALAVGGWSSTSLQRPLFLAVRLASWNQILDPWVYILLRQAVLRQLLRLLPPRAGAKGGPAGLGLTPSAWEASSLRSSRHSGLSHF

[2] = biological target: Prostaglandin E2 receptor EP2 subtype (Homo sapiens, UniProt P43116); test: Binding affinity to EP2 receptor
Prostaglandin E2 receptor EP2 subtype, sequence (P43116 whole entry): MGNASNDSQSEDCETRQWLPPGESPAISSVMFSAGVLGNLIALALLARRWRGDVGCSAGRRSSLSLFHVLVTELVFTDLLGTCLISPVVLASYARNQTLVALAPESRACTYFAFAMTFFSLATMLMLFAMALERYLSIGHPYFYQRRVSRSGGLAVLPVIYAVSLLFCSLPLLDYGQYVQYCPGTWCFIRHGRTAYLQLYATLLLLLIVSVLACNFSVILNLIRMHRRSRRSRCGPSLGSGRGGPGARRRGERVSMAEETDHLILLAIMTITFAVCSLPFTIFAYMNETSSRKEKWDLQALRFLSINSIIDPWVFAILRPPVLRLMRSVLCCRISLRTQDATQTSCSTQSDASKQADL

[3] = biological target: T2, Prostaglandin E2 receptor EP3 subtype (Homo sapiens, UniProt P43115); test: Binding affinity to EP3 receptor
T2 sequence (P43115 whole entry): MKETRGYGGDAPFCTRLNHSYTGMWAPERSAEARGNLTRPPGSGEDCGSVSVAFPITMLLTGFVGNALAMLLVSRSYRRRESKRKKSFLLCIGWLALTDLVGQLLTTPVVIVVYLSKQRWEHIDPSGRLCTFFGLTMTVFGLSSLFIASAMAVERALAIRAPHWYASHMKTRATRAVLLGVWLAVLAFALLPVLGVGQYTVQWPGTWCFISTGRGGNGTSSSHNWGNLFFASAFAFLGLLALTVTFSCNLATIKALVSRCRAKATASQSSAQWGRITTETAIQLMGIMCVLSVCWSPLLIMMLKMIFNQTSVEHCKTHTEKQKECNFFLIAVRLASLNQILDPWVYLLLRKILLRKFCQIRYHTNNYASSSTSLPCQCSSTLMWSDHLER

[4] = biological target: Prostaglandin E2 receptor EP4 subtype (Homo sapiens, UniProt P35408); test: Binding affinity to EP4 receptor
Prostaglandin E2 receptor EP4 subtype, sequence (P35408 whole entry): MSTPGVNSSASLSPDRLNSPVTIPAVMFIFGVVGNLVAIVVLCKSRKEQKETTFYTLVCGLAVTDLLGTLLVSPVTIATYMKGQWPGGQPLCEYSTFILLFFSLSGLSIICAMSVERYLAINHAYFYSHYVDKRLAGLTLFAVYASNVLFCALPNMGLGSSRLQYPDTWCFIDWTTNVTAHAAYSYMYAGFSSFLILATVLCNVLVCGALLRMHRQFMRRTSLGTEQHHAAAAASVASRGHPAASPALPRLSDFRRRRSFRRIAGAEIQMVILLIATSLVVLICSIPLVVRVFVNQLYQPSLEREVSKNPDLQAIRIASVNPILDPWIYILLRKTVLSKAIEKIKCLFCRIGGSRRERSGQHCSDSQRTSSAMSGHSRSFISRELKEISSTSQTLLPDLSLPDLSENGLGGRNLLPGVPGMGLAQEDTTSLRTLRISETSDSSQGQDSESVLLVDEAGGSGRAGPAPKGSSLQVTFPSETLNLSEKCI

[5] = Stability in rat hepatocytes after 3 hrs; assay type: ADME, cell-based, Hepatocyte; details: read-out: Stability
Method in brief: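 Incubation with rat hepatocytes for 3 h; percentage of parent compound recovered intact.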

[6] = Metabolism in human hepatocytes; assay type: ADME, cell-based, Hepatocyte; details: read-out: Activity
[7] = Bioavailability in Sprague-Dawley rat at 10 mg/kg, po and 5 mg/kg, iv; assay type: ADME, organism-based; details: in vivo
[8] = Clearance in Sprague-Dawley rat at 10 mg/kg, po and 5 mg/kg, iv; assay type: ADME, organism-based; details: in vivo
[9] = Half life in Sprague-Dawley rat at 10 mg/kg, po and 5 mg/kg, iv; assay type: ADME, organism-based; details: in vivo
[10] = Cmax in Sprague-Dawley rat at 10 mg/kg, po and 5 mg/kg, iv after 30 mins; assay type: ADME, organism-based; details: in vivo
Rattus norvegicus [11] = test: Antiinflammatory activity against carrageenan-induced paw edema in po dosed rat; assay type: functional
Rattus norvegicus [12] = test: Effect on carrageenan-induced paw hyperalgesia in po dosed rat; assay type: functional
Rattus norvegicus [13] = test: Concentration in carrageenan-induced hyperalgesic rat at 10 mg/kg, po, 1 hr postdose; assay type: functional
Method in brief: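 Young 100 g rats from the hyperalgesia model given 10 mg/kg po in 0.5% methocel as sodium salts; plasma concentration measured 1 h post-dosing, at the time hyperalgesia was assessed.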

Prostacyclin receptor = Prostacyclin receptor (Homo sapiens, UniProt P43119); test: Binding affinity to IP receptor
Prostacyclin receptor, sequence (P43119 whole entry): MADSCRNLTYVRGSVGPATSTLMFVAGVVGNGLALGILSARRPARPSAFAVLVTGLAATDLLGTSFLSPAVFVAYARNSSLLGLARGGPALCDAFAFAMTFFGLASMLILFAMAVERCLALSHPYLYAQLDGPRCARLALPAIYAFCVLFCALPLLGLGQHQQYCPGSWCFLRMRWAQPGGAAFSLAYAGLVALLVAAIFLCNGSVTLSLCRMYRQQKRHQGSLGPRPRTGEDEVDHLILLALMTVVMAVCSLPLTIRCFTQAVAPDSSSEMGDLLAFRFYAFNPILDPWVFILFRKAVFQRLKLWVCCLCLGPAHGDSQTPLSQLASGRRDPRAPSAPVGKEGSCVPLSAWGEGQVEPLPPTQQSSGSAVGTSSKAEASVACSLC

Thromboxane A2 receptor = biological target: T3, Thromboxane A2 receptor (Homo sapiens, UniProt P21731); test: Binding affinity to TP receptor
T3 sequence (P21731 whole entry): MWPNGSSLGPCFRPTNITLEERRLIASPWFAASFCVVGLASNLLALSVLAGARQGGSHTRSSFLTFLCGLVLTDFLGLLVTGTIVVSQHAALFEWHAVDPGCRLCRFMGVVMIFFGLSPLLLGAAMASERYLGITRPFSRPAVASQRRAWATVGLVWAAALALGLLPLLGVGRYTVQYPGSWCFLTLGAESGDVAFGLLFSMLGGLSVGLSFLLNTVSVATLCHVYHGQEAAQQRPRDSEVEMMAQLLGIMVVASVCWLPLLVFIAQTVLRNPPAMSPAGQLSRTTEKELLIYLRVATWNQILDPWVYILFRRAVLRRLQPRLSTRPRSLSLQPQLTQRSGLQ

[14] = biological target: Prostaglandin F2-alpha receptor (Homo sapiens, UniProt P43088); test: Binding affinity to FP receptor
Prostaglandin F2-alpha receptor, sequence (P43088 whole entry): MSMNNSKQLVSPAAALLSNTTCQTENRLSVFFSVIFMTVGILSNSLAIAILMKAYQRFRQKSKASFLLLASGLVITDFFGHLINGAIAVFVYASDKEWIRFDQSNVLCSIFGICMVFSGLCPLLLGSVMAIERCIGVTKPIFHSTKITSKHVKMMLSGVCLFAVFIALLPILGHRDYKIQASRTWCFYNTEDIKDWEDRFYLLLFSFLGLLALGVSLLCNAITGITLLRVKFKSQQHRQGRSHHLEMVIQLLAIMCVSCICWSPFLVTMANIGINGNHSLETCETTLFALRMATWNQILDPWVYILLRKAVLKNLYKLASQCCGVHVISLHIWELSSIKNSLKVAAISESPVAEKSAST

[15] = biological target: T4, Prostaglandin D2 receptor (Homo sapiens, UniProt Q13258); test: Binding affinity to DP receptor
T4 sequence (Q13258 whole entry): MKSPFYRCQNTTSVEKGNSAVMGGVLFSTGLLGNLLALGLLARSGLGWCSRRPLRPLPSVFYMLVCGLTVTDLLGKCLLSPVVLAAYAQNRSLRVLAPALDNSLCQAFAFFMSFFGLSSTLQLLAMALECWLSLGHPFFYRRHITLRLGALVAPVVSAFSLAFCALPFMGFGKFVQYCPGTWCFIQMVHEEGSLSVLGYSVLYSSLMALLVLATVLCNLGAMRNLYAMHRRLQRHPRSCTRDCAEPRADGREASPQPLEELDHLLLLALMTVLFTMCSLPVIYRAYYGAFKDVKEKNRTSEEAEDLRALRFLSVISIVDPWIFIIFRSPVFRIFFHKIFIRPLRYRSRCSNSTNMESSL

[16] = biological target: T2, Prostaglandin E2 receptor EP3 subtype; test: Binding affinity to EP3 receptor in presence of HSA
[17] = biological target: T5, Prostaglandin E2 receptor EP3 subtype (Homo sapiens) (UniProt P43115); test: Antagonistic activity at EP3 receptor assessed as inhibition of cAMP production in HEK EBNA cells; assay type: functional, cell-based; details: HEK293-EBNA, filed as antagonist
T5 sequence (whole entry): T2 sequence (P43115 whole entry)

SMILES | Ki [1] | Ki [2] | Ki [3] | Ki [4] | remaining at 3 h [5] | metabolised [6] | bioavailability [7] | clearance [8] | half-life [9] | Cmax [10] | ED50 (Rattus norvegicus [11]) | ED50 (Rattus norvegicus [12]) | Activity (Rattus norvegicus [13]) | Ki (Prostacyclin receptor) | Ki (Thromboxane A2 receptor) | Ki [14] | Ki [15] | Ki [16] | Kb [17]
Cc1ccc(OCc2ccccc2)c(CCCc2ccccc2CCC(=O)O)c1 | 23000 nM | 940 nM (antagonist) | 65 nM (antagonist) | 440 nM (antagonist) |  |  |  |  |  |  |  |  |  |  |  |  |  |  | 
COc1cc(/C=C/Cc2ccccc2/C=C/C(=O)NS(=O)(=O)c2cccs2)ccc1OCc1ccccc1 | 1500 nM (antagonist) | 8700 nM (antagonist) | 1.6 nM (antagonist) | 840 nM (antagonist) |  |  |  |  |  |  |  |  |  |  |  |  |  |  | 
O=C(/C=C/c1ccccc1Cc1ccc2ccccc2c1)NS(=O)(=O)c1cccs1 | 9600 nM (antagonist) | 8600 nM (antagonist) |  | 1300 nM (antagonist) | 43% | 45% | 144% | 12 mL/min | 3 h | 21 µM | 1.2 mg/kg | 6.2 mg/kg | 5 µM | > 500 nM | > 500 nM | > 500 nM | > 500 nM |  | 
Cc1ccc(OCc2ccccc2)c(CCCc2ccccc2CCC(=O)NS(=O)(=O)c2cccs2)c1 | 6700 nM (antagonist) | 1600 nM (antagonist) | 56 nM (antagonist) | 1000 nM (antagonist) |  |  |  |  |  |  |  |  |  |  |  |  |  |  | 
Cc1ccc(OCc2ccccc2)c(C/C=C/c2ccccc2/C=C/C(=O)NS(=O)(=O)c2cccs2)c1 | 2300 nM (antagonist) | 2100 nM (antagonist) | 10 nM (antagonist) | 960 nM (antagonist) |  |  |  |  |  |  |  |  |  |  |  |  |  |  | 
COc1ccc(C/C=C/c2ccccc2/C=C/C(=O)NS(=O)(=O)c2cccs2)cc1 | 2600 nM (antagonist) | 6500 nM (antagonist) | 2.4 nM (antagonist) | 1000 nM (antagonist) |  |  |  |  |  |  |  |  |  |  |  |  |  |  | 
O=C(O)/C=C/c1ccccc1Cc1ccc2ccccc2c1 | > 100000 nM |  | 47 nM (antagonist) | 13000 nM |  |  |  |  |  |  |  | 30 mg/kg | 5.4 µM | > 500 nM | > 500 nM | > 500 nM | > 500 nM | 400 nM (antagonist) | 
O=C(/C=C/c1ccccc1Cc1ccc2cc(OCc3ccccc3)ccc2c1)NS(=O)(=O)c1cccs1 | 3200 nM (antagonist) | 8000 nM (antagonist) | 0.6 nM (antagonist) | 1100 nM (antagonist) |  |  |  |  |  |  |  |  |  |  |  |  |  | 2.4 nM (antagonist) | 
O=C(/C=C/c1ccccc1C/C=C/c1ccccc1)NS(=O)(=O)c1cccs1 | 8500 nM (antagonist) | 8000 nM (antagonist) | 5 nM (antagonist) | 1500 nM (antagonist) |  |  |  |  |  |  |  |  |  |  |  |  |  |  | 
O=C(/C=C/c1ccccc1/C=C/Cc1ccccc1)NS(=O)(=O)c1cccs1 | 8500 nM (antagonist) | 8000 nM (antagonist) | 5 nM (antagonist) | 1500 nM (antagonist) |  |  |  |  |  |  |  |  |  |  |  |  |  |  | 
COc1cc(C/C=C/c2ccccc2/C=C/C(=O)NS(=O)(=O)c2cccs2)ccc1OCc1ccccc1 | 1500 nM (antagonist) | 8700 nM (antagonist) | 1.6 nM (antagonist) | 840 nM (antagonist) |  |  |  |  |  |  |  |  |  |  |  |  |  |  | 
COc1cc(/C=C/Cc2ccccc2/C=C/C(=O)O)ccc1OCc1ccccc1 | > 20000 nM | 750 nM (antagonist) | 8 nM (antagonist) | 610 nM (antagonist) |  |  |  |  |  |  |  |  |  |  |  |  |  |  | 
COc1ccc(Br)cc1S(=O)(=O)NC(=O)/C=C/c1ccccc1Cc1ccc2cc(OCc3ccccc3)ccc2c1 | > 100000 nM | > 100000 nM | 0.9 nM (antagonist) | 8000 nM (antagonist) |  |  |  |  |  |  |  | > 30 mg/kg | 8 µM | > 500 nM | > 500 nM | > 500 nM | > 500 nM | 0.7 nM (antagonist) | 0.7 nM
Cc1ccc(OCc2c(Cl)cccc2Cl)c(/C=C/Cc2ccccc2/C=C/C(=O)O)c1 | 6700 nM (antagonist) | 5400 nM (antagonist) | 3 nM (antagonist) | 620 nM (antagonist) |  |  | 74% | 16 mL/min | 2 h | 25 µM | 5.1 mg/kg | 5.8 mg/kg | 2.5 µM | > 500 nM | > 500 nM | > 500 nM | > 500 nM |  | 5.8 nM
COc1ccc(/C=C/Cc2ccccc2/C=C/C(=O)O)cc1 | > 100000 nM | 2500 nM (antagonist) | 68 nM (antagonist) | 6200 nM (antagonist) |  |  |  |  |  |  |  |  |  |  |  |  |  |  | 
COc1ccc(/C=C/Cc2ccccc2/C=C/C(=O)NS(=O)(=O)c2cccs2)cc1 | 2600 nM (antagonist) | 6500 nM (antagonist) | 2.4 nM (antagonist) | 1000 nM (antagonist) |  |  |  |  |  |  |  |  |  |  |  |  |  |  | 
Cc1ccc(OCc2ccccc2)c(C/C=C/c2ccccc2/C=C/C(=O)O)c1 | 19000 nM | 860 nM (antagonist) | 9 nM (antagonist) | 2000 nM (antagonist) | 8% |  | 97% | 10 mL/min | 2 h | 22 µM | 0.9 mg/kg | 20 mg/kg | 0.24 µM | > 500 nM | > 500 nM | > 500 nM | > 500 nM |  | 32 nM
O=C(O)/C=C/c1ccccc1C/C=C/c1ccccc1 | > 100000 nM | 1400 nM (antagonist) | 100 nM (antagonist) | 4400 nM (antagonist) |  |  |  |  |  |  |  |  |  |  |  |  |  |  | 
Cc1ccc(OCc2ccccc2)c(/C=C/Cc2ccccc2/C=C/C(=O)NS(=O)(=O)c2cccs2)c1 | 2300 nM (antagonist) | 2100 nM (antagonist) | 10 nM (antagonist) | 960 nM (antagonist) |  |  |  |  |  |  |  |  |  |  |  |  |  |  | 
Cc1ccc(OCc2ccccc2)c(/C=C/Cc2ccccc2/C=C/C(=O)O)c1 | 19000 nM | 860 nM (antagonist) | 9 nM (antagonist) | 2000 nM (antagonist) | 8% |  | 97% | 10 mL/min | 2 h | 22 µM | 0.9 mg/kg | 20 mg/kg | 1.2 µM | > 500 nM | > 500 nM | > 500 nM | > 500 nM |  | 32 nM
